The target of series [1] is T1, Histone deacetylase 4 (Homo sapiens, UniProt P56524). The series can be described thus: Inhibition of recombinant human N-terminal His6-SUMO-tagged C-terminal SII-tagged HDAC4 expressed in Escherichia coli (BL21) DE3 pLysS cells assessed as residual activity at 50 uM using BocLys(trifluoroacetyl)-AMC as substrate incubated for 30 mins by fluorescence assay relative to control. In short, it runs like this: (§1)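 Catalytic-domain HDAC4 (His6-SUMO/SII-tagged) and full-length codon-optimized human HDAC8 were expressed in E. coli BL21 DE3 pLysS from pET14b. Both were assayed in a two-step fluorogenic format with Boc-Lys(trifluoroacetyl)-AMC, followed by trypsin development. Compounds were screened first at 50 µM for residual activity.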

The target in series [2] is T2, Histone deacetylase 8 (Homo sapiens) (UniProt Q9BY41).
T2 sequence (whole entry): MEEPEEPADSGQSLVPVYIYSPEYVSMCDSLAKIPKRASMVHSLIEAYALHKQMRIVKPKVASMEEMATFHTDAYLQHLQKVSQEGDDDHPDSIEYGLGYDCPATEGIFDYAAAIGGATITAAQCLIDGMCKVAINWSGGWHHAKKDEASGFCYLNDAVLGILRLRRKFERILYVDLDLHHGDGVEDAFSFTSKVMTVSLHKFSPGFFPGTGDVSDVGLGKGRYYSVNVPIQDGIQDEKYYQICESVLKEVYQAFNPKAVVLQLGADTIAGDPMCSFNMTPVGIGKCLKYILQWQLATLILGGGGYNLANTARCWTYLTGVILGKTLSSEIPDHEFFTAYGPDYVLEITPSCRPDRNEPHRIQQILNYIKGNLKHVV
Briefly: Inhibition of recombinant human N-terminal His6-SUMO-tagged C-terminal SII-tagged HDAC8 expressed in Escherichia coli (BL21) DE3 pLysS cells assessed as residual activity at 50 uM using BocLys(trifluoroacetyl)-AMC as substrate incubated for 30 mins by fluorescence assay relative to control. In short, it runs like this: as §1

Series [3] deals with T1, Histone deacetylase 4. Briefly: Inhibition of recombinant human N-terminal His6-SUMO-tagged C-terminal SII-tagged HDAC4 expressed in Escherichia coli (BL21) DE3 pLysS cells using BocLys(trifluoroacetyl)-AMC as substrate incubated for 30 mins by fluorescence assay. The gist of the method: as §1
A further series deals with T3, Histone deacetylase 8 (Homo sapiens, UniProt Q9BY41).
T3 sequence (Q9BY41 whole entry): T2 sequence (whole entry)
Briefly: Inhibition of recombinant human N-terminal His6-SUMO-tagged C-terminal SII-tagged HDAC8 expressed in Escherichia coli (BL21) DE3 pLysS cells using BocLys(trifluoroacetyl)-AMC as substrate incubated for 30 mins by fluorescence assay. The gist of the method: as §1

Series [4] can be described thus: Cytotoxicity against HUVEC cells assessed as reduction in cell viability after 96 hrs by MTT assay. To be noted: human. Background: Formazan colour is commonly taken as a measure of viable cells.
The test system of another series is K562. The series can be described thus: Antiproliferative activity against human K562 cells assessed as reduction in cell viability after 48 hrs by MTT assay. To be noted: K562, 48 h. The series is classed as functional, cell-based. In short, it runs like this:
(§2)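 MCF-7, K562, A549 and HT-29 lines were seeded in 96-well plates and kept overnight at 37 °C, 5% CO2, 95% humidity. They were then exposed to six concentrations (100 to 2.5) for 48 h. After PBS washes, MTT was added for 4 h at 37 °C and formazan was dissolved in DMSO. Absorbance was read at 570 nm. Survival is mean OD of treated wells over the negative control, and IC50 was derived from that.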

A further series concerns HT-29. Briefly: Antiproliferative activity against human HT-29 cells assessed as reduction in cell viability after 48 hrs by MTT assay. The series is classed as functional, cell-based. The conditions noted are these: HT-29, 48 h. In short, it runs like this:
as §2

Series [5] has as its target Vascular endothelial growth factor receptor 2 (Homo sapiens, UniProt P35968). Briefly: Inhibition of human VEGFR2 in HUVEC cells assessed as reduction in VEGFR2 phosphorylation at 10 uM incubated for 30 mins by anti-phospho VEGF Tyr 1175 antibody based assay relative to control. The series is classed as cell-based. The gist of the method:
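HUVECs were seeded at 4000–5000 per well in DMEM with 10% FCS for 12 h, then held 24 h in serum. Compound (10 µM) was added with serum for 30 min at 37 °C. Cells were fixed in 4% formaldehyde and probed with anti-phospho-VEGFR Tyr1175 (1:1000), then an HRP secondary (1:5000). TMB signal was stopped with 2N H2SO4 and read at 450 nm. Percent inhibition is normalized to control.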

Data on 17 compounds can be found in ChEMBL document CHEMBL5120742, “Multi-target weapons: diaryl-pyrazoline thiazolidinediones simultaneously targeting VEGFR-2 and HDAC cancer hallmarks” (RSC Med Chem, 2021).

T1 sequence (P56524 whole entry): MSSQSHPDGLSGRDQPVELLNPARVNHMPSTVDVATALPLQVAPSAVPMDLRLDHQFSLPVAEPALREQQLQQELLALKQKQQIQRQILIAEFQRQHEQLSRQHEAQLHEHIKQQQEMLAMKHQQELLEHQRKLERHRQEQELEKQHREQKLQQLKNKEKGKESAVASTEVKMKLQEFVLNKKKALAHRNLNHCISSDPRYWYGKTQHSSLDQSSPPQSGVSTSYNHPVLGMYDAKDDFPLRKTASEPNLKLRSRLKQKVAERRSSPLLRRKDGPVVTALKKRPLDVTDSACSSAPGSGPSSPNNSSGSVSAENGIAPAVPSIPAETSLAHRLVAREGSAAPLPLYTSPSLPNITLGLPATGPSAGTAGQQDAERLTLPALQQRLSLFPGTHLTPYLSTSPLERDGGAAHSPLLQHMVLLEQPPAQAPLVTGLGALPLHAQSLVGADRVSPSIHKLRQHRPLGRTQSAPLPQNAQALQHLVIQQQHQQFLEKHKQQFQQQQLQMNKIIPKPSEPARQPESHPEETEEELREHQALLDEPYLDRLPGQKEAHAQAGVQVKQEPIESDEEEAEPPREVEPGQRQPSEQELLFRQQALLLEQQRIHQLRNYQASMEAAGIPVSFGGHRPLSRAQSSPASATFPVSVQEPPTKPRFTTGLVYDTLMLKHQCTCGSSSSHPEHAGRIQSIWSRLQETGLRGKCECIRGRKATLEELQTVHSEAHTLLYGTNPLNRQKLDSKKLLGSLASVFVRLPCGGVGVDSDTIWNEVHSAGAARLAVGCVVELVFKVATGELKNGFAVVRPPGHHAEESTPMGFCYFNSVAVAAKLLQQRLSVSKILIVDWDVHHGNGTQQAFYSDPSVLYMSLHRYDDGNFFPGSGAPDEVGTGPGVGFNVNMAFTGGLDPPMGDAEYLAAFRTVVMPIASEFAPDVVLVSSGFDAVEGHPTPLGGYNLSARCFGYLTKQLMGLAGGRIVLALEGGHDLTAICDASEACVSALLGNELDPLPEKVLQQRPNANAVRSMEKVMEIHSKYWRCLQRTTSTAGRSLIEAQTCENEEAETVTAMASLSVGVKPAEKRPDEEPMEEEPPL
Vascular endothelial growth factor receptor 2, sequence (P35968 whole entry): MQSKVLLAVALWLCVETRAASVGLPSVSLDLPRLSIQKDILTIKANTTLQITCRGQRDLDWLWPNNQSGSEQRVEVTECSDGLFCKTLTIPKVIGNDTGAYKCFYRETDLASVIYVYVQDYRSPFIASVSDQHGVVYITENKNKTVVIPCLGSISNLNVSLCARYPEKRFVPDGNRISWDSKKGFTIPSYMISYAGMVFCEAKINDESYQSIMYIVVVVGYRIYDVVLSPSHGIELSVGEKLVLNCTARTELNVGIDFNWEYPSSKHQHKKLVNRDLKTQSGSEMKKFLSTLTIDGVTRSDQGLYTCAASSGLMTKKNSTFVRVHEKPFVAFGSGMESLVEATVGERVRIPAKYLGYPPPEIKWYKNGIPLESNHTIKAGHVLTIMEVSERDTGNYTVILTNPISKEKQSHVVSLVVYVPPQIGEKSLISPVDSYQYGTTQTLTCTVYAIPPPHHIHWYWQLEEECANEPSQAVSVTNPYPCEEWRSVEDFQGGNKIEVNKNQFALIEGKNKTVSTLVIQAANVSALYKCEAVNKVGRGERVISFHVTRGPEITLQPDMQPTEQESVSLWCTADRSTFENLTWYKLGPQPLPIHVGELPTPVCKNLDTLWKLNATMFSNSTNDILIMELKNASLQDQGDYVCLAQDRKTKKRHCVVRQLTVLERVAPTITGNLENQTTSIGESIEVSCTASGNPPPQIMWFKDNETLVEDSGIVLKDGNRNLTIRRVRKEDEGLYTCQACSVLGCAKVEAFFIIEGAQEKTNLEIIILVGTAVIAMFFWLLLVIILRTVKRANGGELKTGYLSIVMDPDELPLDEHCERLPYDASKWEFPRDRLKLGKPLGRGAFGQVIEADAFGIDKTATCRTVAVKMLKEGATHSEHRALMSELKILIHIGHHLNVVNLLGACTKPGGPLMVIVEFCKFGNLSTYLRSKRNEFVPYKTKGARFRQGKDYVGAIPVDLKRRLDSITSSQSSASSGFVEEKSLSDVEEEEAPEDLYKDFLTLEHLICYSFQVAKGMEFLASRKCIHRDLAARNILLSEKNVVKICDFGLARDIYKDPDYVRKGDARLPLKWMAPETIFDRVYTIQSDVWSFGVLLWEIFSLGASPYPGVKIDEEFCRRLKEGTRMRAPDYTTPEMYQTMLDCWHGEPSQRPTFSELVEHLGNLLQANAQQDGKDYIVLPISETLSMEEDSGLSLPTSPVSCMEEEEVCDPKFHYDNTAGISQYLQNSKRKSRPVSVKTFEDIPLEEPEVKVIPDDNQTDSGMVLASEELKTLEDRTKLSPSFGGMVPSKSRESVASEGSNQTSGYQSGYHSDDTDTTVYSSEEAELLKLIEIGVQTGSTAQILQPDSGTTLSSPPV

Consider `O=C1NC(=O)/C(=C\c2ccc(OCC(=O)N3N=C(c4ccc(F)cc4)CC3c3ccc(F)cc3)cc2)S1` (centres undefined), for which the Activity on Histone deacetylase 4 [1] is 3.3%; in series [2], 61%. Also, the half-maximal inhibitory concentration (IC50) (usually the concentration that inhibits the measured activity by half) on Histone deacetylase 4 [3] is 1400 nM; at Histone deacetylase 8, more than 50000 nM. For the same compound, the IC50 at 96 h in series [4] was more than 10000 nM.

Consider `O=C1NC(=O)/C(=C\c2ccc(OCC(=O)N3N=C(c4ccccc4)CC3c3ccc(F)cc3F)cc2)S1` (centres undefined), for which the Activity at Histone deacetylase 4 [1] is 17%; in series [2], 33%. The values for the IC50 at Histone deacetylase 4 [3] and on Histone deacetylase 8 were 2200 nM and 34000 nM, respectively.

Regarding `O=C1NC(=O)/C(=C\c2ccc(OCC(=O)N3N=C(c4ccc(F)cc4)CC3c3ccc(F)cc3F)cc2)S1` (centres undefined), the values for the Activity (on Histone deacetylase 4 [1]; in series [2]) were 10% and 63%, respectively. Also, the IC50 on Histone deacetylase 4 [3] was 1600 nM; at Histone deacetylase 8, more than 50000 nM.

Regarding `O=C1NC(=O)/C(=C\c2ccc(OCC(=O)N3N=C(c4ccc(F)cc4F)CC3c3ccco3)cc2)S1` (centres undefined), the values for the Activity (on Histone deacetylase 4 [1]; in series [2]) were 22% and 100%, respectively. Further, the IC50 on Histone deacetylase 4 [3] was 15000 nM; on Histone deacetylase 8 it was more than 50000 nM.

As to `Cc1ccc(C2CC(c3ccc(F)cc3)=NN2C(=O)COc2ccc(/C=C3/SC(=O)NC3=O)cc2)cc1` (centres undefined), the figures for the Activity (at Histone deacetylase 4 [1]; in series [2]) were 10% and 81%, respectively. Besides, the IC50 at Histone deacetylase 4 [3] was 1800 nM; at Histone deacetylase 8, more than 50000 nM.

As to `O=C1NC(=O)/C(=C\c2ccc(OCC(=O)N3N=C(c4ccccc4)CC3c3ccc(C(F)(F)F)cc3)cc2)S1` (centres undefined), the Activity on Histone deacetylase 4 [1] was found to be 12%; in series [2] it was 8.2%. In addition, the half-maximal inhibitory concentration (IC50) on Histone deacetylase 4 [3] worked out at 1000 nM; at Histone deacetylase 8, 16000 nM. Besides, in series [4], the IC50 at 96 h was more than 10000 nM.

In the case of `CC(=O)O[C@H]1C(=O)[C@@]2(C)[C@H]([C@H](OC(=O)c3ccccc3)[C@]3(O)C[C@H](OC(=O)[C@H](O)[C@@H](NC(=O)c4ccccc4)c4ccccc4)C(C)=C1C3(C)C)[C@]1(OC(C)=O)CO[C@@H]1C[C@@H]2O` [PACLITAXEL], the figures for the IC50 in the series with K562 and in the series with HT-29 were 290 nM and 280 nM, respectively.

Take `O=C1NC(=O)/C(=C\c2ccc(OCC(=O)N3N=C(c4ccc(F)cc4F)CC3c3ccc(F)cc3)cc2)S1` (centres undefined): the Activity on Histone deacetylase 4 [1] came to 10%; in series [2], 69%. Also, the IC50 on Histone deacetylase 4 [3] is 1500 nM; on Histone deacetylase 8, more than 50000 nM.

Regarding `Cc1ccc(C2CC(c3ccc(F)cc3F)=NN2C(=O)COc2ccc(/C=C3/SC(=O)NC3=O)cc2)cc1` (centres undefined), the Activity on Histone deacetylase 4 [1] is 9.4%; in series [2] it was 69%. Also, the IC50 was 1500 nM on Histone deacetylase 4 [3] and more than 50000 nM on Histone deacetylase 8. In addition, the half-maximal inhibitory concentration (IC50) at 96 h in series [4] is more than 10000 nM.

With `O=C1NC(=O)/C(=C\c2ccc(OCC(=O)N3N=C(c4ccc(F)cc4)CC3c3ccccc3Cl)cc2)S1` (centres undefined), the figures for the Activity (on Histone deacetylase 4 [1]; in series [2]) were 3.3% and 28%, respectively. The IC50 at Histone deacetylase 4 [3] is 1100 nM; on Histone deacetylase 8 it was more than 50000 nM.

For the compound `O=C1NC(=O)/C(=C\c2ccc(OCC(=O)N3N=C(c4ccc(F)cc4)CC3c3ccccc3)cc2)S1` (centres undefined), the Activity on Histone deacetylase 4 [1] stood at 10%; in series [2], 58%. For the same compound, the IC50 at Histone deacetylase 4 [3] is 4200 nM; at Histone deacetylase 8 it was more than 50000 nM. Also, the IC50 at 96 h in series [4] is more than 10000 nM.

Take `O=C1NC(=O)/C(=C\c2ccc(OCC(=O)N3N=C(c4ccccc4)CC3c3ccc(Br)cc3)cc2)S1` (centres undefined): the Activity at Histone deacetylase 4 [1] turned out to be 7%; in series [2], 21%. Moreover, the IC50 at Histone deacetylase 4 [3] came to 1200 nM; at Histone deacetylase 8, 35000 nM.

Turning to `O=C1NC(=O)/C(=C\c2ccc(OCC(=O)N3N=C(c4ccccc4)CC3c3ccccc3)cc2)S1` (centres undefined), the Activity at Histone deacetylase 4 [1] stood at 11%; in series [2] it was 39%. Besides, the IC50 was found to be 1600 nM on Histone deacetylase 4 [3] and 20000 nM at Histone deacetylase 8.

Regarding `O=C1NC(=O)/C(=C\c2ccc(OCC(=O)N3N=C(c4ccc(F)cc4)CC3c3ccc(C(F)(F)F)cc3)cc2)S1` (centres undefined), the values for the Activity (at Histone deacetylase 4 [1]; in series [2]) were 9.2% and 81%, respectively. In addition, the IC50 on Histone deacetylase 4 [3] was 1300 nM; on Histone deacetylase 8, more than 50000 nM. In addition, in series [5], the inhibition (in general, the percentage by which the read-out fell short of the control) came to 48.7%. In series [4], the concentration for half-maximal inhibition (IC50) at 96 h was found to be 6000 nM.

As to `O=C1NC(=O)/C(=C\c2ccc(OCC(=O)N3N=C(c4ccccc4)CC3c3ccc(F)cc3)cc2)S1` (centres undefined), the Activity is 2.5% on Histone deacetylase 4 [1] and 26% in series [2]. For the same compound, the IC50 turned out to be 1700 nM at Histone deacetylase 4 [3] and 26000 nM on Histone deacetylase 8.

On to `O=C1NC(=O)/C(=C\c2ccc(OCC(=O)N3N=C(c4ccccc4)CC3c3ccccc3Cl)cc2)S1` (centres undefined), for which the Activity came to 14% on Histone deacetylase 4 [1] and 27% in series [2]. Moreover, the figures for the IC50 at Histone deacetylase 4 [3] and at Histone deacetylase 8 were 1200 nM and 29000 nM, respectively. The inhibition in series [5] was found to be 49%. Further, the IC50 at 96 h in series [4] worked out at 2000 nM.

`Cc1ccc(C2CC(c3ccccc3)=NN2C(=O)COc2ccc(/C=C3/SC(=O)NC3=O)cc2)cc1` (centres undefined): the Activity worked out at 4.6% at Histone deacetylase 4 [1] and 36% in series [2]. For the same compound, the half-inhibitory concentration (IC50) on Histone deacetylase 4 [3] was 1200 nM; at Histone deacetylase 8, 31000 nM.
